In article PMC7433031 (European journal of medicinal chemistry, 2020):
Like-named read-outs stand apart in the source and are kept apart here.

Assays:
[1] = system: CLL patients; details: cited from earlier work
[2] = system: MOLT-4 T-ALL cells; assay: MOLT-4 cell viability assay; assay type: cell-based, human
[3] = system: RS4;11 B-cell ALL cell line; assay: RS4; assay type: cell-based; details: Homo sapiens, RS4-11, 48 h, read-out: IC50 48 h treatment RS4;11
Method in brief: (§1)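 NCI-H146 small-cell lung cancer and RS4;11 B-ALL cells maintained in RPMI 1640 plus 10% FBS and 1% penicillin-streptomycin. Cells seeded at 5×10⁴ to 1×10⁵ per well and treated with test compound for 48 h. Viability measured by tetrazolium-based MTS assay, with IC50 calculated from the viability data.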

[4] = system: H146 small cell lung cancer cell line; assay: H146 cell viability assay; assay type: cell-based; details: Homo sapiens, NCI-H146, 48 h, read-out: IC50 48 h treatment H146
Method in brief: as §1

[5] = system: human platelets; assay: Human platelet viability assay; assay type: cell-based; details: for IC50: Homo sapiens, Platelet, 48 h, read-out: IC50 48 h treatment Platelets
Method in brief: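 Platelets were separated from purchased platelet-rich plasma in acid citrate buffer with 1 μM PGE1 and 0.2 units/mL apyrase (final). Cells were centrifuged and adjusted to 2 × 10⁸/mL in HEPES Tyrode's buffer with 10% FBS, 1 μM PGE1 and 0.2 units/mL apyrase. They were treated for 48 h, with or without a 10 μM pomalidomide block, and read by MTS. IC50 values were curve-fitted. The ratio divides platelet IC50 by 48 h MOLT-4 MTS IC50.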

[6] = system: BCL-XL / BCL-2 ternary complexes with DT2216 and VHL; details: live cells, nanoBRET assay; cited from earlier work
[7] = molecular target: BCL-XL (Homo sapiens, UniProt Q07817); assay: Western blot of BCL-XL protein levels in MOLT-4 cells; assay type: cell-based; details: for BCL-XL degradation in MOLT-4 cells at 100 nM: Western blot (Figure 3)
Method in brief: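 MOLT-4 cells were treated for 16 h with test compound (100 nM for VHL-based, 50 nM for CRBN-based, or a concentration series for DC50). Other runs used 100 nM over a time course, or 16 h exposure followed by washout into drug-free medium. Some cells were pretreated 2 h with 10 μM pomalidomide or 1 μM MG-132. Immunoblot bands were normalized to β-actin and expressed as % remaining versus vehicle.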

[8] = system: PARP and caspase-3 cleavage; assay: Western blot of cleaved-PARP and cleaved-caspase-3 in MOLT-4 cells; assay type: cell-based, human; details: MOLT-4, 16 h, indicated concentrations
Method in brief: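 MOLT-4 cells were exposed to a range of test compound concentrations for 16 h. Cleaved PARP and cleaved caspase-3 were detected by immunoblot. Equal protein was run on 4–20% Tris-glycine gels and transferred to PVDF. Membranes were blocked in 5% milk/TBS-Tween, given primary antibody overnight at 4 °C, then HRP secondary and ECL. β-actin served as loading control.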

[9] = Homo sapiens, MOLT-4, 48 h, read-out: IC50 48 h treatment MOLT-4
[10] = Homo sapiens, MOLT-4, 48 h, read-out: IC50, reduction of MOLT-4 cell viability

Chain of BCL-XL (Q07817 whole entry): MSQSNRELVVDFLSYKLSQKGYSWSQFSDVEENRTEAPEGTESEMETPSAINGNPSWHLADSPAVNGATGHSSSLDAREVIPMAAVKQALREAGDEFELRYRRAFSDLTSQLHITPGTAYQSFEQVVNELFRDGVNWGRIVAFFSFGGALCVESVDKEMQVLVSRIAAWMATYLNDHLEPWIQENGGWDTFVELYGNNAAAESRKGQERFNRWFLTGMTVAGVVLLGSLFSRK

Row | Molecule | IC50 [2, 9] [nM] | IC50 [2, 10] [nM] | IC50 [3] [nM] | IC50 [4] [nM] | IC50 [5] [nM] | other results
1 | CC1(C)CCC(CN2CCN(c3ccc(C(=O)NS(=O)(=O)c4ccc(NCC5CCOCC5)c([N+](=O)[O-])c4)c(Oc4cnc5[nH]ccc5c4)c3)CC2)=C(c2ccc(Cl)cc2)C1 [venetoclax] |  |  |  |  |  | complete remission rate [1]: 20%; overall response rate [1]: 71–79%
2 | CC1(C)CCC(c2ccc(Cl)cc2)=C(CN2CCN(c3ccc(C(=O)NS(=O)(=O)c4ccc(N[C@H](CCN5CCN(CCOCCOCCOCCNc6cccc7c6C(=O)N(C6CCC(=O)NC6=O)C7=O)CC5)CSc5ccccc5)c(S(=O)(=O)C(F)(F)F)c4)cc3)CC2)C1 (stereo partly drawn) [Compound 12c, 4-(4-((4’-Chloro-4,4-dimethyl-3,4,5,6-tetrahydro-[1,1’-biphenyl]-2-yl)methyl)piperazin-1-yl)-N-((4-(((2R)-4-(4-(2-(2-(2-(2-((2-(2,6-dioxopiperidin-3-yl)-1,3-dioxoisoindolin-4-yl)amino)ethoxy)ethoxy)ethoxy)ethyl)piperazin-1-yl)-1-(phenylthio)butan-2-yl)amino)-3-((trifluoromethyl)sulfonyl)phenyl)sulfonyl)benzamide] | 17.3 | 17.3 | 38.5 | 24.6 | 1560 | 
3 | Cc1ncsc1-c1ccc([C@H](C)NC(=O)[C@@H]2C[C@@H](O)CN2C(=O)[C@@H](NC(=O)CCCCCC(=O)N2CCN(CC[C@H](CSc3ccccc3)Nc3ccc(S(=O)(=O)NC(=O)c4ccc(N5CCN(CC6=C(c7ccc(Cl)cc7)CCC(C)(C)C6)CC5)cc4)cc3S(=O)(=O)C(F)(F)F)CC2)C(C)(C)C)cc1 [Compound 1e, (2S,4R)-1-((S)-2-(7-(4-((R)-3-((4-(N-(4-(4-((4’-Chloro-4,4-dimethyl-3,4,5,6-tetrahydro-[1,1’-biphenyl]-2-yl)methyl)piperazin-1-yl)benzoyl)sulfamoyl)-2-((trifluoromethyl)sulfonyl)phenyl)amino)-4-(phenylthio)butyl)piperazin-1-yl)-7-oxoheptanamido)-3,3-dimethylbutanoyl)-4-hydroxy-N-((S)-1-(4-(4-methylthiazol-5-yl)phenyl)ethyl)pyrrolidine-2-carboxamide] |  |  |  |  |  | times more potent than ABT-263 in reducing MOLT-4 cell viability ([2]; MOLT-4, versus ABT-263): 3 times; formation of stable ternary complexes with VHL [6]: BCL-XL, but not BCL-2, can form stable ternary complexes
4 | Cc1ncsc1-c1ccc([C@H](C)NC(=O)[C@@H]2C[C@@H](O)CN2C(=O)[C@@H](NC(=O)CCCCCCN(C)CC[C@H](CSc2ccccc2)Nc2ccc(S(=O)(=O)NC(=O)c3ccc(N4CCN(CC5=C(c6ccc(Cl)cc6)CCC(C)(C)C5)CC4)cc3)cc2S(=O)(=O)C(F)(F)F)C(C)(C)C)cc1 [Compound 6c, (2S,4R)-1-((S)-2-(7-(((R)-3-((4-(N-(4-(4-((4’-Chloro-4,4-dimethyl-3,4,5,6-tetrahydro-[1,1’-biphenyl]-2-yl)methyl)piperazin-1-yl)benzoyl)sulfamoyl)-2-((trifluoromethyl)sulfonyl)phenyl)amino)-4-(phenylthio)butyl)(methyl)amino)heptanamido)-3,3-dimethylbutanoyl)-4-hydroxy-N-((S)-1-(4-(4-methylthiazol-5-yl)phenyl)ethyl)pyrrolidine-2-carboxamide] |  |  |  |  |  | BCL-XL degradation in MOLT-4 cells at 100 nM ([7]; 16 h): the most potent degrader among its analogs
5 | navitoclax [ABT-263, reference compound] |  |  |  |  |  | selectivity for MOLT-4 cells over human platelets ([5]; MOLT-4 versus human platelets): no selectivity; IC50 ratio between human platelets and MOLT-4 cells ([5]; platelets IC50 / MOLT-4 IC50, 48 h): 1.1
6 | (2S,4R)-1-((S)-2-(2-(2-(2-(4-((R)-3-((4-(N-(4-(4-((4’-Chloro-4,4-dimethyl-3,4,5,6-tetrahydro-[1,1’-biphenyl]-2-yl)methyl)piperazin-1-yl)benzoyl)sulfamoyl)-2-((trifluoromethyl)sulfonyl)phenyl)amino)-4-(phenylthio)butyl)piperazin-1-yl)ethoxy)ethoxy)acetamido)-3,3-dimethylbutanoyl)-4-hydroxy-N-((S)-1-(4-(4-methylthiazol-5-yl)phenyl)ethyl)pyrrolidine-2-carboxamide [Compound 4b] |  |  |  |  |  | times less potent than 4a in reducing MOLT-4 cell viability ([2]; MOLT-4, versus 4a): ~ 6 times; IC50 ([2]; read-out: IC50, reduction of MOLT-4 cell viability, MOLT-4 cells, 48 h treatment, means of at least three independent experiments (Tables 1-4)): 914 nM; BCL-XL degradation in MOLT-4 cells at 100 nM ([7]; 16 h): slightly more potent in inducing BCL-XL degradation than 4a

Continued, in another order:

Row | IC50 [2, 9] [nM] | IC50 [2, 10] [nM] | IC50 [3] [nM] | IC50 [4] [nM] | Molecule | IC50 [5] [nM] | other results
7 | 32.5 | 32.5 | 129 | 70.2 | CN(CCCNc1cccc2c1C(=O)N(C1CCC(=O)NC1=O)C2=O)CC[C@H](CSc1ccccc1)Nc1ccc(S(=O)(=O)NC(=O)c2ccc(N3CCN(CC4=C(c5ccc(Cl)cc5)CCC(C)(C)C4)CC3)cc2)cc1S(=O)(=O)C(F)(F)F (stereo partly drawn) [Compound 16a, 4-(4-((4’-Chloro-4,4-dimethyl-3,4,5,6-tetrahydro-[1,1’-biphenyl]-2-yl)methyl)piperazin-1-yl)-N-((4-(((2R)-4-((3-((2-(2,6-dioxopiperidin-3-yl)-1,3-dioxoisoindolin-4-yl)amino)propyl)(methyl)amino)-1-(phenylthio)butan-2-yl)amino)-3-((trifluoromethyl)sulfonyl)phenyl)sulfonyl)benzamide] | 3300 | 
8 |  | 10.1 | 41.8 | 25.3 | CN(CCOCCOCCOCCNc1cccc2c1C(=O)N(C1CCC(=O)NC1=O)C2=O)CC[C@H](CSc1ccccc1)Nc1ccc(S(=O)(=O)NC(=O)c2ccc(N3CCN(CC4=C(c5ccc(Cl)cc5)CCC(C)(C)C4)CC3)cc2)cc1S(=O)(=O)C(F)(F)F (stereo partly drawn) [Compound 17b, 4-(4-((4’-Chloro-4,4-dimethyl-3,4,5,6-tetrahydro-[1,1’-biphenyl]-2-yl)methyl)piperazin-1-yl)-N-((4-(((15R)-1-((2-(2,6-dioxopiperidin-3-yl)-1,3-dioxoisoindolin-4-yl)amino)-12-methyl-16-(phenylthio)-3,6,9-trioxa-12-azahexadecan-15-yl)amino)-3-((trifluoromethyl)sulfonyl)phenyl)sulfonyl)benzamide] | 1220 | effects on BCL-XL protein levels after drug washout ([7]; MOLT-4, 100 nM for 16 h then washout): long-lasting and also reversible; BCL-XL degradation after pretreatment with MG-132 or pomalidomide ([7]; MOLT-4, 1 μM MG-132 or 10 μM pomalidomide pretreatment for 2 h): can be abrogated; BCL-XL degradation at indicated concentrations ([7]; MOLT-4, 16 h, Western blot (Figure 5A, 5F)): dose-dependently induced BCL-XL degradation; PARP and caspase-3 cleavage [8]: dose-dependently increased
9 | 29.2 | 29.2 | 62.2 | 61.7 | CN(CCCCCCCn1cc(COCCOCCNc2cccc3c2C(=O)N(C2CCC(=O)NC2=O)C3=O)nn1)CC[C@H](CSc1ccccc1)Nc1ccc(S(=O)(=O)NC(=O)c2ccc(N3CCN(CC4=C(c5ccc(Cl)cc5)CCC(C)(C)C4)CC3)cc2)cc1S(=O)(=O)C(F)(F)F (stereo partly drawn) [Compound 15a, 4-(4-((4’-Chloro-4,4-dimethyl-3,4,5,6-tetrahydro-[1,1’-biphenyl]-2-yl)methyl)piperazin-1-yl)-N-((4-(((2R)-4-((7-(4-((2-(2-((2-(2,6-dioxopiperidin-3-yl)-1,3-dioxoisoindolin-4-yl)amino)ethoxy)ethoxy)methyl)-1H-1,2,3-triazol-1-yl)heptyl)(methyl)amino)-1-(phenylthio)butan-2-yl)amino)-3-((trifluoromethyl)sulfonyl)phenyl)sulfonyl)benzamide] | 6250 | BCL-XL degradation in MOLT-4 cells at 50 nM ([7]; 50 nM, 16 h, Western blot (Figure 4)): better BCL-XL degraders than their amide analogs
